Assay [1] deals with Plasmodium berghei. As to the kind of experiment: Antimalarial activity as change in MST against drug-sensitive Plasmodium berghei infected mice (Mus musculus) at 160 mg/kg subcutaneous dose after 72 hr. The class given is functional.
Assay [2] deals with Plasmodium berghei. As to the kind of experiment: Antimalarial activity as change in MST against drug-sensitive Plasmodium berghei infected mice (Mus musculus) at 20 mg/kg subcutaneous dose after 72 hr. The class given is functional.
Assay [3] has as its system Staphylococcus aureus. Briefly: Compound was tested in vitro against […] S 18713 by gradient-plate test. The class given is functional. In a few lines: (§1)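 Antibacterial testing in vitro by gradient-plate test. Read-out was the minimum inhibitory concentration, with values exceeding 25 reported as >25.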
Assay [4] deals with Plasmodium berghei. Briefly: Antimalarial activity as change in MST for drug-sensitive Plasmodium berghei infected mice (Mus musculus) after 72 hrs at 320 mg/kg subcutaneous dose. The class given is functional.
Assay [5] relates to Plasmodium berghei. As to the kind of experiment: Antimalarial activity as change in MST for drug-sensitive Plasmodium berghei infected mice (Mus musculus) at 80 mg/kg subcutaneous dose over 72 hr. The class given is functional.
The test system of assay [6] is Shigella sonnei. Briefly: Compound was tested in vitro against Shigella sonnei C-10. by gradient-plate test. The class given is functional. In a few lines:
as §1

In assay [7] the test system is Staphylococcus aureus. Briefly: Compound was tested in vitro against […] U.C-76. by gradient-plate test. The class given is functional. In a few lines: as §1
In assay [8] the test system is Plasmodium berghei. Briefly: Antimalarial activity as change in MST for drug-sensitive Plasmodium berghei infected mice (Mus musculus) at 40 mg/kg subcutaneous dose over 72 hr. The class given is functional.
Assay [9] concerns Plasmodium berghei. As to the kind of experiment: Antimalarial activity as change in MST for drug-sensitive Plasmodium berghei infected mice (Mus musculus) at 640 mg/kg subcutaneous dose over 72 hr. The class given is functional.
Assay [10] has as its system Pseudomonas aeruginosa. Briefly: Compound was tested in vitro against Pseudomonas aeruginosa 28. by gradient-plate test. The class given is functional. In a few lines:
as §1

Assay [11] concerns Escherichia coli. As to the kind of experiment: Compound was tested in vitro against Escherichia coli Vogel. by gradient-plate test. The class given is functional. In a few lines: as §1
Assay [12] concerns Enterococcus faecalis. As to the kind of experiment: Compound was tested in vitro against Streptococcus faecalis MGH-2. by gradient-plate test. The class given is functional. A digest of the protocol: as §1
The test system of assay [13] is Mycobacterium tuberculosis. Briefly: Compound was tested in vitro against Mycobacterium tuberculosis H37Rv. by gradient-plate test. The class given is functional. A digest of the protocol:
(§2)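 Mycobacterium tuberculosis tested in vitro by gradient-plate test; minimum inhibitory concentration reported.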

Assay [14] concerns Plasmodium berghei. As to the kind of experiment: Antimalarial activity as change in MST against drug-sensitive Plasmodium berghei infected mice (Mus musculus) at 160 mg/kg subcutaneous dose after 72h. The class given is functional.
Assay [15] has as its system Plasmodium berghei. As to the kind of experiment: Antimalarial activity as change in MST against drug-sensitive Plasmodium berghei infected mice (Mus musculus) at 20 mg/kg subcutaneous dose after 72h. The class given is functional.
For assay [16], the system named is Plasmodium berghei. As to the kind of experiment: Antimalarial activity as survivor numbers at day 60 for drug-sensitive Plasmodium berghei infected mice (Mus musculus) at 640 mg/kg subcutaneous dose over 72 hr. The class given is functional. In a few lines: (§3)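 Mice infected with drug-sensitive P. berghei got one subcutaneous dose in sesame or peanut oil 72 h postinfection. Read-out is the number of mice alive at 60 days postinfection, termed "cured", without subinoculation to confirm parasitological cure. Groups of five per dose, or 10 where indicated.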

Assay [17] deals with Staphylococcus aureus. Briefly: In vitro antibacterial activity against […] S 18713. The class given is functional. A digest of the protocol:
as §1

In assay [18] the test system is Pseudomonas aeruginosa. As to the kind of experiment: In vitro against Pseudomonas aeruginosa 28. by gradient-plate test. The class given is functional. In a few lines: as §1
The test system of assay [19] is Plasmodium berghei. As to the kind of experiment: Antimalarial activity as change in MST for drug-sensitive Plasmodium berghei infected mice (Mus musculus) at 40 mg/kg subcutaneous dose over 72hr. The class given is functional.
Assay [20] deals with Mycobacterium tuberculosis. Briefly: In vitro antibacterial activity against Mycobacterium tuberculosis H37Rv. The class given is functional. A digest of the protocol:
as §2

Assay [21] relates to Escherichia coli. Briefly: Tested in vitro against Escherichia coli Vogel. by gradient-plate test. The class given is functional. In a few lines: as §1
For assay [22], the system named is Plasmodium berghei. As to the kind of experiment: Antimalarial activity as change in MST against drug-sensitive Plasmodium berghei infected mice (Mus musculus) at 320 mg/kg subcutaneous dose after 72 hr. The class given is functional.
For assay [23], the system named is Shigella sonnei. Briefly: In vitro antibacterial activity against Shigella sonnei C-10. The class given is functional. A digest of the protocol: as §1
For assay [24], the system named is Plasmodium berghei. As to the kind of experiment: Antimalarial activity as change in MST for drug-sensitive Plasmodium berghei infected mice (Mus musculus) at 80mg/kg subcutaneous dose over 72h. The class given is functional.
For assay [25], the system named is Staphylococcus aureus. As to the kind of experiment: In vitro antibacterial activity against […] U.C-76. The class given is functional. In a few lines:
as §1

Assay [26] deals with Plasmodium berghei. Briefly: In vivo antimalarial activity against drug-sensitive Plasmodium berghei in mice (Mus musculus) after 320 mg/kg subcutaneous dose for 72 hrs as survivors 60 days post infection.
The subject of assay [27] is Plasmodium berghei. Briefly: Antimalarial activity as survivor numbers at day 60 against drug-sensitive Plasmodium berghei infected mice (Mus musculus) at 160 mg/kg subcutaneous dose after 72 hr. The class given is functional. A digest of the protocol: as §3
The test system of assay [28] is Enterococcus faecalis. Briefly: In vitro antibacterial activity against Streptococcus faecalis MGH-2. The class given is functional. A digest of the protocol: as §1
Assay [29] has as its system Plasmodium berghei. Briefly: Antimalarial activity as survivor numbers at day 60 for drug-sensitive Plasmodium berghei infected mice (Mus musculus) at 320 mg/kg subcutaneous dose for 72 hr. The class given is functional. In a few lines: as §3
Assay [30] concerns Shigella sonnei. As to the kind of experiment: Compound was tested in vitro against Shigella sonnei C-10, by gradient-plate test. The class given is functional. A digest of the protocol: as §1
The subject of assay [31] is Escherichia coli. As to the kind of experiment: Compound was tested in vitro against Escherichia coli Vogel, by gradient-plate test. The class given is functional. A digest of the protocol:
as §1

Assay [32] has as its system Pseudomonas aeruginosa. As to the kind of experiment: Compound was tested in vitro against Pseudomonas aeruginosa 28, by gradient-plate test. The class given is functional. In a few lines:
as §1

Values after ≈ are worked out from the molar mass of the structure shown.

Turning to `Nc1nc(N)c2cc(S(=O)(=O)N3CCc4ccccc4C3)ccc2n1`, the “Delta MST” value with Plasmodium berghei [1] turned out to be 0.7 days; with Plasmodium berghei [2], 0.3 days; in the assay on Plasmodium berghei [4], 3.9 days; in the assay with Plasmodium berghei [5] it was 0.7 days; with Plasmodium berghei [8] it was 0.3 days; in the assay with Plasmodium berghei [9] it was 6.3 days. Also, the MIC in the assay on Staphylococcus aureus [3], in the assay on Shigella sonnei [6], in the assay with Staphylococcus aureus [7], with Pseudomonas aeruginosa [10], against Escherichia coli [11] and in the assay with Enterococcus faecalis [12] was > 25 µg/mL each time. Further, in [13], the MIC was > 25 µg/mL.

Regarding `Nc1nc(N)c2cc(S(=O)(=O)Nc3ccc(Cl)c(Cl)c3)ccc2n1`, the “Delta MST” value in the assay with Plasmodium berghei [14] turned out to be 10.1 days; in the assay with Plasmodium berghei [15], 0.3 days; in the assay with Plasmodium berghei [19], 3.1 days; with Plasmodium berghei [22], 9.9 days; in the assay on Plasmodium berghei [24], 8.1 days. Besides, the survivors at day 60 in the assay with Plasmodium berghei [16] was 5. Also, the MIC (against Staphylococcus aureus [17]; against Pseudomonas aeruginosa [18]; in [20]; against Escherichia coli [21]; against Shigella sonnei [23]; against Enterococcus faecalis [12]) was > 25 µg/mL each time. This compound returned an MIC with Staphylococcus aureus [25] of 2.5 µg/mL (≈ 6.51 µM).

For the compound `Nc1nc(N)c2cc(S(=O)(=O)N3CCOCC3)ccc2n1`, the “Delta MST” value turned out to be 1.7 days in the assay with Plasmodium berghei [15], 4.7 days in the assay with Plasmodium berghei [19] and 14.5 days in the assay with Plasmodium berghei [24]. The figures for the survivors at day 60 with Plasmodium berghei [26], with Plasmodium berghei [16] and in the assay on Plasmodium berghei [27] were 5, 10 and 10, respectively. Besides, the MIC with Staphylococcus aureus [17] is > 25 µg/mL; in the assay with Pseudomonas aeruginosa [18], > 25 µg/mL; in assay [20], > 25 µg/mL; against Escherichia coli [21], > 25 µg/mL; against Shigella sonnei [23], > 25 µg/mL; with Staphylococcus aureus [25], 2 µg/mL (≈ 6.47 µM). The MIC in the assay on Enterococcus faecalis [28] was < 0.25 µg/mL.

Consider `CCN(CC)S(=O)(=O)c1ccc2nc(N)nc(N)c2c1`, for which the “Delta MST” value in the assay on Plasmodium berghei [14] came to 9.4 days; in the assay on Plasmodium berghei [15], 0.7 days; in the assay with Plasmodium berghei [8], 3.3 days; with Plasmodium berghei [9], 5 days; in the assay on Plasmodium berghei [29], 5 days; with Plasmodium berghei [24], 4.3 days.

As for `Nc1nc(N)c2cc(S(N)(=O)=O)ccc2n1`, the “Delta MST” value came to 0.3 days in the assay with Plasmodium berghei [14], 0.1 days in the assay with Plasmodium berghei [19] and 0.3 days in the assay on Plasmodium berghei [9]. Besides, the MIC against Staphylococcus aureus [17], in the assay on Shigella sonnei [30], with Escherichia coli [31], against Pseudomonas aeruginosa [32], with Staphylococcus aureus [25] and against Enterococcus faecalis [28] was > 25 µg/mL throughout.

In the case of `CN1CCN(S(=O)(=O)c2ccc3nc(N)nc(N)c3c2)CC1`, the “Delta MST” value with Plasmodium berghei [14] is 4.4 days; with Plasmodium berghei [15] it was 0.3 days; with Plasmodium berghei [4], 8.9 days; in the assay with Plasmodium berghei [19] it was 1 days; in the assay with Plasmodium berghei [9], 11.8 days; in the assay on Plasmodium berghei [24], 1.5 days. Further, the MIC in the assay with Staphylococcus aureus [3] is > 25 µg/mL; against Staphylococcus aureus [7] it was 2 µg/mL (≈ 6.2 µM); in assay [20], > 25 µg/mL; against Escherichia coli [21], > 25 µg/mL; in the assay with Pseudomonas aeruginosa [10] it was > 25 µg/mL; with Shigella sonnei [23], > 25 µg/mL. Besides, the MIC in the assay with Enterococcus faecalis [28] worked out at 2 µg/mL (≈ 6.2 µM).

A word on the MIC: it is the least concentration at which growth counts as inhibited. Higher therefore signals a need for much substance.

(Values after ChEMBL document CHEMBL1122803, “Folate antagonists. 22. Antimalarial and antibacterial effects of 2,4-diamino-6-quinazolinesulfonamides” (1984).)
